Results reported in ChEMBL document CHEMBL4041524, “Synthesis and Characterization of a Novel γ-Aminobutyric Acid Type A (GABAA) Receptor Ligand That Combines Outstanding Metabolic Stability, Pharmacokinetics, and Anxiolytic Efficacy” (J Med Chem, 2016).
Active and inactive are the calls of the source. The calls are words filed in the database; no cut-off is given here.

Tests used:
Brain = experiment: Drug metabolism in Sprague-Dawley rat brain assessed as (E)-8-ethynyl-6-(pyridin-2-yl)-4H-benzo[f]imidazo[1,5-a][1,4]diazepine-3-carboxylic acid formation at 10 mg/kg, po measured after 120 mins by LC-MS/MS analysis; format: ADME, organism-based; conditions: in vivo, 2 h
In short: (§1)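 Sprague-Dawley rats (n = 3 per time point) were given 10 mg/kg p.o. Total plasma concentrations were taken at 15, 30, 60 and 120 min. Brain levels of the dosed ligand and of the carboxylic acid metabolite were taken at 60 or 120 min.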

[1] = biological target: T1, GABA-A receptor; alpha-2/beta-3/gamma-2 (Homo sapiens) (UniProt P18507+P28472+P47869); experiment: Modulation of recombinant GABA alpha2beta3gamma2 receptor (unknown origin) expressed in Xenopus laevis oocytes assessed as change in GABA-induced EC(3 to 6) current at 1 uM by two-electrode voltage clamp assay; format: cell-based
In short: (§2)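 Xenopus laevis oocytes expressing α1, α2, α3 or α5 β3γ2 GABAARs were recorded by two-electrode voltage clamp. Modulation of the GABA EC3-6 current (taken as 100%) was tested at 100 nM, 1 μM and 10 μM in the same cells. Values are mean ± SEM, n = 3–4.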

[2] = Total plasma concentration in Sprague-Dawley rat at 10 mg/kg, po measured after 30 mins by LC-MS/MS analysis; format: ADME, organism-based; in short: as §1
[3] = Total plasma concentration in Sprague-Dawley rat at 10 mg/kg, po measured after 60 mins by LC-MS/MS analysis; format: ADME, organism-based; in short: as §1
[4] = biological target: T1, GABA-A receptor; alpha-2/beta-3/gamma-2 (Homo sapiens); experiment: Modulation of recombinant GABA alpha2beta3gamma2 receptor (unknown origin) expressed in Xenopus laevis oocytes assessed as change in GABA-induced EC(3 to 6) current at 100 nM by two-electrode voltage clamp assay; format: cell-based; in short: as §2
[5] = biological target: T2, GABA-A receptor; alpha-5/beta-3/gamma-2 (Homo sapiens) (UniProt P18507+P28472+P31644); experiment: Modulation of recombinant GABA alpha5beta3gamma2 receptor (unknown origin) expressed in Xenopus laevis oocytes assessed as change in GABA-induced EC(3 to 6) current at 1 uM by two-electrode voltage clamp assay; format: cell-based; in short: as §2
[6] = biological target: T3, GABA-A receptor; alpha-1/beta-3/gamma-2 (Homo sapiens) (UniProt P14867+P18507+P28472); experiment: Modulation of recombinant GABA alpha1beta3gamma2 receptor (unknown origin) expressed in Xenopus laevis oocytes assessed as change in GABA-induced EC(3 to 6) current at 10 uM by two-electrode voltage clamp assay; format: cell-based; in short: as §2
[7] = biological target: T1, GABA-A receptor; alpha-2/beta-3/gamma-2 (Homo sapiens); experiment: Modulation of recombinant GABA alpha2beta3gamma2 receptor (unknown origin) expressed in Xenopus laevis oocytes assessed as change in GABA-induced EC(3 to 6) current by two-electrode voltage clamp assay; format: cell-based; in short: as §2
Mus musculus [8] = experiment: Anxiolytic-like activity in Swiss Webster mouse marble burying model of anxiety assessed as suppression of marble burying activity at 30 mg/kg, ip administered 30 mins prior to test relative to vehicle-control; format: functional, organism-based
In short: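 Male NIH Swiss Webster mice (n = 10) received vehicle or compound at 10 or 30 mg/kg i.p. 30 min before marble burying testing. Sedation-like behaviour was noted by observation. Analysis was ANOVA with Dunnett's test vs vehicle.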

Mus musculus [9] = experiment: Toxicity in Swiss mouse assessed as change in motor coordination by measuring number of falls from the rotating rod at 10 mg/kg, ip administered 30 mins prior to testing measured for 2 mins by rotarod test relative to control; format: organism-based; conditions: in vivo
In short: (§3)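 The same mice used for marble burying were placed on a rotarod at 4 r.p.m. for 2 min. No fall was scored success, one fall partial, and two falls failure.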

[10] = Total plasma concentration in Sprague-Dawley rat at 10 mg/kg, po measured after 120 mins by LC-MS/MS analysis; format: ADME, organism-based; in short: as §1
[11] = Cytotoxicity against HEK293T cells assessed as viable cells measured after 18 hrs by CellTiter-Glo assay; format: cell-based, HEK-293T; conditions: human, read-out: LD50
In short: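 HEK293T cells were exposed to compound for 18 h (n = 4). Viable cells were quantified with CellTiter-Glo, and LD50 was derived.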

[12] = biological target: T2, GABA-A receptor; alpha-5/beta-3/gamma-2 (Homo sapiens); experiment: Modulation of recombinant GABA alpha5beta3gamma2 receptor (unknown origin) expressed in Xenopus laevis oocytes assessed as change in GABA-induced EC(3 to 6) current at 10 uM by two-electrode voltage clamp assay; format: cell-based; in short: as §2
[13] = biological target: T4, GABA-A receptor; alpha-3/beta-3/gamma-2 (Homo sapiens) (UniProt P18507+P28472+P34903); experiment: Modulation of recombinant GABA alpha3beta3gamma2 receptor (unknown origin) expressed in Xenopus laevis oocytes assessed as change in GABA-induced EC(3 to 6) current at 1 uM by two-electrode voltage clamp assay; format: cell-based; in short: as §2
Rattus norvegicus = experiment: Anxiolytic like activity in water-deprived Sprague-Dawley rat assessed as increase in water drinking time during punished period at 30 mg/kg, po administered 30 prior to testing by Vogel conflict test relative to vehicle control; format: functional
In short: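 Water-deprived male Sprague-Dawley rats (n = 6–8) drank during unpunished and punished periods, with licking suppressed by mild shock in punished periods. Compounds were given 30 min before testing. Analysis was ANOVA with Dunnett's test.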

[14] = biological target: T4, GABA-A receptor; alpha-3/beta-3/gamma-2 (Homo sapiens); experiment: Modulation of recombinant GABA alpha3beta3gamma2 receptor (unknown origin) expressed in Xenopus laevis oocytes assessed as change in GABA-induced EC(3 to 6) current at 100 nM by two-electrode voltage clamp assay; format: cell-based; in short: as §2
[15] = biological target: T3, GABA-A receptor; alpha-1/beta-3/gamma-2 (Homo sapiens); experiment: Modulation of recombinant GABA alpha1beta3gamma2 receptor (unknown origin) expressed in Xenopus laevis oocytes assessed as change in GABA-induced EC(3 to 6) current at 1 uM by two-electrode voltage clamp assay; format: cell-based; in short: as §2
Liver [16] = experiment: Metabolic stability in human liver microsomes assessed as compound remaining at 4 uM measured after 30 mins in presence of NADPH by LC-MS/MS analysis; format: ADME, microsome; conditions: 0.5 h
In short: (§4)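 Human, mouse or rat liver microsomes were incubated with compound at 4 μM final for 30 min at 37 °C (n = 1). Percent of parent remaining was quantified by LC-MS/MS.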

[17] = Total plasma concentration in Sprague-Dawley rat at 10 mg/kg, po measured after 15 mins by LC-MS/MS analysis; format: ADME, organism-based; in short: as §1
Liver [18] = experiment: Metabolic stability in rat liver microsomes assessed as compound remaining at 4 uM measured after 30 mins in presence of NADPH by LC-MS/MS analysis; format: ADME, microsome; conditions: 0.5 h; in short: as §4
[19] = biological target: T2, GABA-A receptor; alpha-5/beta-3/gamma-2 (Homo sapiens); experiment: Modulation of recombinant GABA alpha5beta3gamma2 receptor (unknown origin) expressed in Xenopus laevis oocytes assessed as change in GABA-induced EC(3 to 6) current by two-electrode voltage clamp assay; format: cell-based; in short: as §2
[20] = Drug uptake in Sprague-Dawley rat brain at 10 mg/kg, po measured after 120 mins by LC-MS/MS analysis; format: ADME, organism-based; conditions: read-out: Drug uptake; in short: as §1
Liver [21] = experiment: Metabolic stability in mouse liver microsomes assessed as compound remaining at 4 uM measured after 30 mins in presence of NADPH by LC-MS/MS analysis; format: ADME, microsome; conditions: 0.5 h; in short: as §4
[22] = biological target: T4, GABA-A receptor; alpha-3/beta-3/gamma-2 (Homo sapiens); experiment: Modulation of recombinant GABA alpha3beta3gamma2 receptor (unknown origin) expressed in Xenopus laevis oocytes assessed as change in GABA-induced EC(3 to 6) current at 10 uM by two-electrode voltage clamp assay; format: cell-based; in short: as §2
[23] = biological target: T4, GABA-A receptor; alpha-3/beta-3/gamma-2 (Homo sapiens); experiment: Modulation of recombinant GABA alpha3beta3gamma2 receptor (unknown origin) expressed in Xenopus laevis oocytes assessed as change in GABA-induced EC(3 to 6) current by two-electrode voltage clamp assay; format: cell-based; in short: as §2
[24] = biological target: T1, GABA-A receptor; alpha-2/beta-3/gamma-2 (Homo sapiens); experiment: Modulation of recombinant GABA alpha2beta3gamma2 receptor (unknown origin) expressed in Xenopus laevis oocytes assessed as change in GABA-induced EC(3 to 6) current at 10 uM by two-electrode voltage clamp assay; format: cell-based; in short: as §2
[25] = biological target: T3, GABA-A receptor; alpha-1/beta-3/gamma-2 (Homo sapiens); experiment: Modulation of recombinant GABA alpha1beta3gamma2 receptor (unknown origin) expressed in Xenopus laevis oocytes assessed as change in GABA-induced EC(3 to 6) current by two-electrode voltage clamp assay; format: cell-based; in short: as §2
Mus musculus [26] = experiment: Toxicity in Swiss mouse assessed as change in motor coordination by measuring number of falls from the rotating rod at 30 mg/kg, ip administered 30 mins prior to testing measured for 2 mins by rotarod test relative to control; format: organism-based; conditions: in vivo; in short: as §3

C#Cc1ccc2c(c1)C(c1ccccn1)=NCc1c(C(=O)OCC)ncn1-2
Drug metabolism (Brain): 10 nM
Activity [1]: 207%
concentration at 0.5 h [2]: < 12.2 nM
concentration at 1 h [3]: < 12.2 nM
Activity [4]: 111%
Activity [5]: 134%
Activity [6]: 178%
Activity [7]: Dose-dependent effect
Activity (Mus musculus [8]): Active
Activity (Mus musculus [9]): Toxic
concentration at 2 h [10]: < 12.2 nM
CC50 at 18 h [11]: > 100 µM
Activity [12]: 158%
Activity [13]: 195%
Activity (Rattus norvegicus): inactive
Activity [14]: 119%
Activity [15]: 147%
Stability (Liver [16]): 86%
concentration at 0.25 h [17]: < 12.2 nM
Stability (Liver [18]): 58%
Activity [19]: Dose-dependent effect
concentration at 2 h [20]: < 12.2 nM
Stability (Liver [21]): 57%
Activity [22]: 305%
Activity [23]: Dose-dependent effect
Activity [24]: 244%
Activity [25]: Dose-dependent effect
Activity (Mus musculus [26]): Toxic
